# Compound activity deposited in PubChem by The Scripps Research Institute Molecular Screening Center.
# STAT3 act = activators of IL-6 induced STAT3 signaling; U3A cells, IL-6 STAT3-luciferase reporter, luminescence; 100% = signal with IL-6 EC80 alone; activation (% of control), % at 5.6 µM; 0.91% of 190,000 active; AID 871;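 active means activation above the screen-wide mean of compound activation plus 3 SD, cut at about 130% in these data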;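 further: 0% = background luminescence of wells with medium and substrate only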
#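 Material: human STAT1-deficient U3A cells with stable STAT3-luciferase reporter / Probe or stimulus: IL-6 stimulus at 33 ng/mL final / Schedule: 1 h compound pre-exposure, 6 h IL-6 stimulation, 37 °C / Technique: luminescence / Read-out basis: percent of IL-6-only median luminescence / Control set: IL-6-only high control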
# PERK inh = inhibitors of human PERK kinase. Q9NZJ5. 0.17% of 220,000 active. AID 1416. CHO PERK-DD fusion, SEAP luminescence translation reporter. inhibition, % at 5.6 µM;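 active means inhibition above the mean inhibition of all tested compounds plus 3 SD, set separately per screening campaign, cut at about 2.9% in these data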;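 further: PERK kinase domain activated by AP20187 dimerizer at 100 nM; 0% = DMSO with dimerizer and 100% = rapamycin at 8.4 µM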
# Target sequence (Q9NZJ5 whole entry, looked up, the tested form may be a part): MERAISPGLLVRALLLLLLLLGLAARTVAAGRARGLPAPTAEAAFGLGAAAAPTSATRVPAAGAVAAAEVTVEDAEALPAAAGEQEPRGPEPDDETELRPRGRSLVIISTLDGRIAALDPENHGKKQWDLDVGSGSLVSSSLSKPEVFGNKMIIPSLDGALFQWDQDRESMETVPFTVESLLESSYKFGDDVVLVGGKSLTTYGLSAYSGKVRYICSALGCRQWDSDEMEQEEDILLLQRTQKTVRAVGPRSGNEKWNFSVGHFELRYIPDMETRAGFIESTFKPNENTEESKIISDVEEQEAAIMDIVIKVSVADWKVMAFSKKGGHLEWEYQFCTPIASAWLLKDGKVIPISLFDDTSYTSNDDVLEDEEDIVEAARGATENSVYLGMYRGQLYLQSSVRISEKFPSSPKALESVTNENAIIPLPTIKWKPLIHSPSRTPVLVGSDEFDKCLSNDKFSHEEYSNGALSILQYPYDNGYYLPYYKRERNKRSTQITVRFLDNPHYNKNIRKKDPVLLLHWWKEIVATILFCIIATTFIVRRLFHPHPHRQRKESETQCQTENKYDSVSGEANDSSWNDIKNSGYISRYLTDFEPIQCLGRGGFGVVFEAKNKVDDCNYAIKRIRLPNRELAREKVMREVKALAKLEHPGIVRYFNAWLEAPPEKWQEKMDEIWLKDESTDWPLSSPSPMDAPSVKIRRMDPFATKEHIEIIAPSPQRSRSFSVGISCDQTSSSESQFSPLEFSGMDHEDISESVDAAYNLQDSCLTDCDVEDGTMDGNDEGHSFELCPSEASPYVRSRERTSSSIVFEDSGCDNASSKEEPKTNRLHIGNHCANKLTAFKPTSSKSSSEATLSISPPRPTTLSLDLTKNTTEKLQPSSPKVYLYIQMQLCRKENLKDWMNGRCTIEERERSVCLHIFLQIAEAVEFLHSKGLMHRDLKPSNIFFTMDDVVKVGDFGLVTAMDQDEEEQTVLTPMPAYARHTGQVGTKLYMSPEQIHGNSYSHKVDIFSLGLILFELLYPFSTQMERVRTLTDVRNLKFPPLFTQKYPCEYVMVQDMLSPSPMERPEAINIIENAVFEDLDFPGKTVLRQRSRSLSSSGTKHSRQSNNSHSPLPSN
# STAT3 blocker = inhibitors of IL-6 induced STAT3 signaling | 0.89% of 190,000 active | AID 862 | U3A cells, IL-6 STAT3-luciferase reporter, luminescence; host cell line lacks STAT1 | inhibition, % at 5.5 µM;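 active means inhibition above the mean inhibition across all screened compounds plus 3 SD, cut at about 44% in these data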;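 further: 0% = DMSO only wells and 100% = 100 µM nifuroxazide control wells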
# STAT1 inh = reduces IFN-gamma driven STAT1 reporter signal. NIH 3T3 STAT1-luciferase reporter, luminescence. inhibition, % at 5.5 µM. 0.35% of 200,000 active. AID 920;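 active means inhibition above a set limit, the mean inhibition across all tested compounds plus 3 SD, cut at about 34% in these data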;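 further: 0% = IFN-gamma with DMSO and 100% = IFN-gamma with 300 µM nifuroxazide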
# * hit, by the source's call; . = no result shown. Only some compounds are listed: those with a hit (about 1.8% of all), similar ones and a draw of the others.
SMILES,STAT3 act,PERK inh,STAT3 blocker,STAT1 inh
CC(NC(=O)Cc1ccc([N+](=O)[O-])cc1)c1ccc2c(c1)OCO2 (stereo not given),.,1,.,.
Cn1c(C(=O)OC(C(=O)NC2CCCCC2)c2cccnc2)cc2sccc21 (stereo not given),96,-2,8,0
CC(C)C(NC(=O)C1CCCCC1)C(=O)NCCc1ccccc1 (stereo not given),105,0,-6,-3
CC(=O)CSc1ccc(-c2nc3cc(C)c(C)cc3[nH]2)cn1,14,0,103*,85*
O=C1c2ccccc2C(=O)C1c1ccnc2ccccc12,53,-1,58*,43*
O=C1C(=O)N(CCN2CCOCC2)C(c2cccnc2)/C1=C(/O)c1ccc(Cl)cc1 (stereo not given),99,1,3,0
Clc1ccc(CSc2nc3ccncc3[nH]2)cc1,37,1,81*,52*
C=CCOC(=O)c1[nH]c2c(c1C)C(=O)CC(c1cc(OC)c(OC)c(OC)c1)C2 (stereo not given),63,-1,46*,42*
Cc1cccc2c3nc4ccccc4nc3n(CCCN3C(=O)c4ccccc4C3=O)c12,87,0,14,-24
CC(C)CC1c2[nH]c3ccccc3c2CCN1CCCn1cccn1 (stereo not given),133*,0,-31,8
O=C(O)c1ccc2c3c(cccc13)C(=O)N(c1ccccc1)C2=O,130,1,-28,1
COC(=O)C1c2ccccc2-c2ccccc21,98,0,6,2
COC(=O)c1sccc1NC(=O)c1csc(C)c1,136*,1,-38,-1
CCOc1ccc(C(=O)Nc2cc(C)ccn2)cc1,24,1,93*,75*
O=C(Nc1ccc([N+](=O)[O-])cc1)C1C(c2ccccc2)=C1c1ccccc1,133*,1,-26,-6
CCCCCCCCCCn1c2c(c(=N)c3c1CCC3)CCC2,38,-1,78*,25
O=C1CC(N2CCc3ccccc32)C(=O)N1c1ccc(F)cc1 (stereo not given),98,0,5,-13
Cn1c(/N=C/c2c(O)ccc3ccccc23)nc2ccccc21,134*,1,-36,11
O=C(C1=NNCC1c1ccccc1)C1CO1 (stereo not given),104,1,-8,0
Cn1c(O)c(C(C#N)=C2N=c3ccccc3=N2)c2ccccc21,135*,0,-34,14
O=C(COC(=O)/C=C/c1ccc(S(=O)(=O)N2CCOCC2)cc1)NC1CCCCCCC1,106,1,-1,0
Cn1nccc1C(=O)Oc1cccc(/C=N/NC(=O)c2ccccc2O)c1,71,2,38,-6
Cc1cc(C)c(C#N)c(Sc2ccccc2N)n1,168*,0,-77,-43
COc1ccccc1N1C(=O)N(C(C)=O)C2C1Nc1ccccc1N2C (stereo not given),134*,-1,-35,17
CC1=NN(c2ccccc2)C(=O)/C1=C\c1cn(-c2ccccc2)nc1C,99,0,9,4
SMILES,STAT3 act,PERK inh,STAT3 blocker,STAT1 inh
Cc1cc(C(=O)COC(=O)c2ccc[nH]c2=O)c(C)n1-c1ccccc1,59,-2,49*,36*
Cn1c2ccccc2c2cc(C(=O)NNC(=O)CCl)sc21,137*,1,-25,-37
O=c1[nH]c(Cc2ccccc2)nc2c1oc1ccccc12,104,0,-1,2
COc1ccc(Oc2nc(C)cc(C)c2C#N)cc1,89,0,17,-3
S=c1[nH]nc(-c2cc3ccccc3o2)n1Cc1ccccc1,103,0,-1,-1
Cc1cccc(Oc2ccc(N)cc2)c1,97,1,5,-2
CCOc1ccc(C2=Cc3cc(OC)c(OC)cc3C(=C(Cl)Cl)O2)cc1,94,0,13,-1
CN(C)N1C(=O)CC(N2CCCCC2)C1=O (stereo not given),103,0,9,0
O=c1c(Cl)c(N2CCCCC2)cnn1-c1nc2ccccc2[nH]1,13,-1,103*,71*
CCc1ccc(NC(=S)N2CCNC(=O)C2CC(=O)OC)cc1 (stereo not given),105,0,1,-5
COc1ccc(C)cc1N(C(=O)c1ccccc1)c1nc2ccccc2s1,127,0,-27,-6
COc1ccc(OCC(=O)N/N=C/c2ccc(O[C@@H]3O[C@H](CO)[C@@H](O)[C@H](O)[C@H]3O)cc2)cc1,114,3.4*,-6,11
CC1=C(C(=O)N(C)C)C(c2ccc(N3CCOCC3)cc2)NC(=O)N1 (stereo not given),101,1,1,-3
Cc1ccc(NC(=O)c2ccc(OCC3CCCO3)cc2)cc1 (stereo not given),106,1,-10,-35
CC(=O)Nc1ccc(S(=O)(=O)N2CCN(C)CC2)cc1,100,3.1*,1,-7
CCCOc1ccc(-c2cn3ccccc3n2)cc1,23,2,88*,69*
COC(=O)c1ccc(NC(=O)C(=O)c2cccn2C)cc1,36,0,79*,47*
Cc1cccc(C2c3[nH]c4ccccc4c3CCN2C(=O)CN2CCOC2=O)n1 (stereo not given),134*,0,-37,5
c1ccc2c(-c3csc(-c4ccncc4)n3)c[nH]c2c1,144*,-1,-49,-54
COc1ccc(/C=N/N2C(=N)SCC2=O)cc1,.,1,.,.
COc1ccc(-c2ccc(SCC(=O)Nc3nccs3)nn2)cc1OC,135*,0,-42,-9
CC(C)c1ccc(-n2c(-c3ccccc3)c[n+]3c2CCc2ccccc2-3)cc1,35,0,80*,40*
Cc1ccc(-c2cc3c(nn2)-c2ccccc2C3=O)cc1,.,1,.,.
CC(=O)C1C(c2ccco2)c2c(noc2C)CC1(C)O (stereo not given),102,3.0*,-2,-3
Cc1cc2c(N=NC(=O)CCc3ccccc3)c(O)[nH]c2cc1Br,103,0,-7,3
SMILES,STAT3 act,PERK inh,STAT3 blocker,STAT1 inh
NCCc1nnc(SCC(=O)c2ccc(Cl)cc2)o1,.,0,.,.
C/C(=N/NC(=O)c1ccccn1)c1ccc(O)cc1,.,0,.,.
Fc1ccc(Nc2ccc3ccccc3n2)c(F)c1,41,0,72*,44*
COc1cc(-c2c(C#N)c(N)nc3c2c(C)nn3-c2ccc(C)c(C)c2)cc(OC)c1OC,135*,-1,-34,6
COc1ccc(C(=O)NCC(=O)OCC(=O)NCCC2=CCCCC2)cc1,101,0,1,-2
COc1ccc(-n2nc3cc(C)c(N)c(Br)c3n2)cc1,165*,-1,-69,-73
O=c1c2ccccc2nc2n1CC/C2=C\c1ccccc1[N+](=O)[O-],157*,1,-65,1
CCOc1ccc(-c2ccc(SC)nn2)cc1,14,1,110*,81*
CC(=O)Nc1ccc(-c2cn3cc(C)ccc3n2)cc1,69,0,38,-34
Cn1c(SCC(=O)N=Nc2c(O)[nH]c3ccccc23)nc2ccccc21,123,0,-26,-4
CN=C(Nc1cc(Cl)ccc1Cl)SC1CC(=O)N(c2ccc(C(=O)OC)cc2)C1=O (stereo not given),105,1,4,4
COc1cccc(N/N=C(\C#N)S(=O)(=O)C(C)(C)C)c1,97,0,8,5
Cc1ccc(-c2[nH]c(-c3ccc(C(=O)O)cc3)nc2-c2ccccc2)cc1,92,1,10,14
CC1Nc2nc(N(C)C)[nH]c(=O)c2NC1C (stereo not given),106,1,-6,-10
COc1ccc(CC(=O)Nc2cccc(C(=O)Nc3cccc(C)c3)c2)cc1,80,-1,29,0
O=C(Cn1nnc2ccccc2c1=O)NCCc1ccc(F)cc1,99,1,9,-3
O=C(NC1CCCC1)c1cc(COc2ccc3ncccc3c2)on1,.,-1,.,.
